Laboratory results reported in ChEMBL document CHEMBL1795212, “Synthesis and in vitro antimalarial activity of tetraoxane-amine/amide conjugates” (Eur J Med Chem, 2011).
pIC50: −log10 of the molar value.

Key:
[1] = Selectivity index, IC50 for african green monkey Vero cells to IC50 for Plasmodium falciparum D6; assay type: functional
Method in brief: (§1)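 Selectivity index is the cytotoxicity IC50 in Vero cells divided by the antimalarial IC50 against the stated P. falciparum clone (D6 or W2).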

[2] = tested on: Plasmodium falciparum; assay: Antimalarial activity against Plasmodium falciparum D6 assessed as plasmodial LDH activity after 72 hrs; assay type: functional, organism-based; conditions: Plasmodium falciparum, D6, 72 h; read-out: IC50
Method in brief: (§2)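 P. falciparum D6 (chloroquine-sensitive) and W2 (chloroquine-resistant) clones screened in vitro alongside Vero cytotoxicity, up to a highest concentration of 12.5; IC50 determined.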

[3] = tested on: Plasmodium falciparum; assay: Antimalarial activity against Plasmodium falciparum W2 assessed as plasmodial LDH activity after 72 hrs; assay type: functional, organism-based; conditions: Plasmodium falciparum, W2, 72 h; read-out: IC50; method in brief: as §2
[4] = Selectivity index, IC50 for african green monkey Vero cells to IC50 for Plasmodium falciparum W2; assay type: functional; method in brief: as §1
[5] = tested on: Vero; assay: Cytotoxicity against african green monkey Vero cells at 12.5 uM; assay type: cell-based; conditions: chlorocebus sabaeus
Method in brief: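 Mammalian kidney Vero cells screened in vitro for cytotoxicity, in parallel with the antimalarial screen, up to a highest concentration of 12.5.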

[6] = tested on: SK-MEL; assay: Cytotoxicity against human SK-MEL cells up to 25 uM; assay type: cell-based
Method in brief: (§3)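 Cytotoxicity panel: four cancer lines (SK-MEL, KB, BT-549, SK-OV-3) and two non-cancer lines (Vero, LLC-PK11), tested up to a concentration of 25.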

[7] = tested on: KB; assay: Cytotoxicity against human KB cells up to 25 uM; assay type: cell-based; method in brief: as §3
[8] = tested on: BT-549; assay: Cytotoxicity against human BT549 cells up to 25 uM; assay type: cell-based; method in brief: as §3
[9] = tested on: SK-OV-3; assay: Cytotoxicity against human SKOV3 cells up to 25 uM; assay type: cell-based; method in brief: as §3
[10] = tested on: Vero; assay: Cytotoxicity against african green monkey Vero cells up to 25 uM; assay type: cell-based; conditions: chlorocebus sabaeus; method in brief: as §3
[11] = Cytotoxicity against pig LLC-PK11 cells up to 25 uM; assay type: cell-based, Sus scrofa; method in brief: as §3

SMILES | Ratio IC50 [1] | pIC50 [2] | pIC50 [3] | Ratio IC50 [4] | Activity [5] | Activity [6] | Activity [7] | Activity [8] | Activity [9] | Activity [10] | Activity [11]
Cc1ccc(C2OOC(c3ccc(CNc4ccc(O)cc4)cc3)OO2)cc1 (configuration not stated) | >1.8 | 5.20 | 5.15 | >1.8 | Non-toxic | – | – | – | – | – | –
Cc1ccc(C2OOC(c3ccc(/C=N\c4cccnc4)cc3)OO2)cc1 (configuration not stated) | >17.6 | 6.12 | 6.10 | >16.4 | Non-toxic | Non-toxic | Non-toxic | Non-toxic | Non-toxic | Non-toxic | Non-toxic
Cc1ccc(C2OOC(c3ccc(CNc4cccnc4)cc3)OO2)cc1 (configuration not stated) | >34 | 6.42 | 6.24 | >22.7 | Non-toxic | Non-toxic | Non-toxic | Non-toxic | Non-toxic | Non-toxic | Non-toxic
Cc1ccc(C2OOC(c3ccc(CNc4ccc(Br)cc4)cc3)OO2)cc1 (configuration not stated) | >1.4 | 5.11 | 5.30 | >2.2 | Non-toxic | – | – | – | – | – | –
COc1ccc(NCc2ccc(C3OOC(c4ccc(C)cc4)OO3)cc2)cc1 (configuration not stated) | >1.5 | 5.09 | 4.99 | >1.2 | Non-toxic | – | – | – | – | – | –
COc1cc(NCc2ccc(C3OOC(c4ccc(C)cc4)OO3)cc2)cc(OC)c1 (configuration not stated) | >1.8 | 5.20 | 5.04 | >1.2 | Non-toxic | – | – | – | – | – | –
Cc1ccc(C2OOC(c3ccc(CNc4cccc(O)c4)cc3)OO2)cc1 (configuration not stated) | >3.7 | 5.47 | 5.40 | >3.2 | Non-toxic | – | – | – | – | – | –
Cc1ccc(C2OOC(c3ccc(CNc4ccc(N)cc4)cc3)OO2)cc1 (configuration not stated) | >2.4 | 5.28 | 5.13 | >1.7 | Non-toxic | – | – | – | – | – | –
Cc1ccc(C2OOC(c3ccc(C(=O)O)cc3)OO2)cc1 (configuration not stated) | >1.5 | 4.98 | 5.03 | >1.7 | Non-toxic | – | – | – | – | – | –
CCc1ccc(C2OOC(c3ccc(C(=O)NCCO)cc3)OO2)cc1 (configuration not stated) | >2 | 5.18 | 5.12 | >1.8 | Non-toxic | – | – | – | – | – | –
CCc1ccc(C2OOC(c3ccc(C(=O)NCCCO)cc3)OO2)cc1 (configuration not stated) | >2.6 | 5.32 | 5.32 | >2.6 | Non-toxic | – | – | – | – | – | –
CCc1ccc(C2OOC(c3ccc(C(=O)NCCCCCCO)cc3)OO2)cc1 (configuration not stated) | >3.4 | 5.47 | 5.32 | >2.4 | Non-toxic | – | – | – | – | – | –
CCCNC(=O)c1ccc(C2OOC(c3ccc(C)cc3)OO2)cc1 (configuration not stated) | >3.4 | 5.06 | 4.86 | >1 | Non-toxic | – | – | – | – | – | –
CCCCNC(=O)c1ccc(C2OOC(c3ccc(CC)cc3)OO2)cc1 (configuration not stated) | >1.9 | 5.17 | 5.16 | >1.8 | Non-toxic | – | – | – | – | – | –
Cc1ccc(C2OOC(c3ccc(C(=O)NCCNc4ccnc5cc(Cl)ccc45)cc3)OO2)cc1 (configuration not stated) | >8.5 | 5.96 | 5.82 | >6.3 | Non-toxic | – | – | – | – | – | –
Cc1ccc(C2OOC(c3ccc(C(=O)NCCCNc4ccnc5cc(Cl)ccc45)cc3)OO2)cc1 (configuration not stated) | >7.7 | 5.92 | 5.68 | >4.3 | Non-toxic | – | – | – | – | – | –
CCc1ccc(C2OOC(c3ccc(C(=O)NCCCNc4ccnc5cc(Cl)ccc45)cc3)OO2)cc1 (configuration not stated) | >8.2 | 5.97 | 5.61 | >3.7 | Non-toxic | – | – | – | – | – | –
Cc1ccc(C2OOC(c3ccc(C(=O)NCCc4ccccc4)cc3)OO2)cc1 (configuration not stated) | >4.3 | 5.57 | 5.68 | >5.6 | Non-toxic | – | – | – | – | – | –
Cc1ccc(C2OOC(c3ccc(C(=O)N4CCN(c5ccccc5)CC4)cc3)OO2)cc1 (configuration not stated) | >2.6 | 5.39 | 5.15 | >1.5 | Non-toxic | – | – | – | – | – | –
Cc1ccc(C2OOC(c3ccc(C(=O)NC4CCCCC4)cc3)OO2)cc1 (configuration not stated) | >2.8 | 5.35 | 5.54 | >4.3 | Non-toxic | – | – | – | – | – | –
Cc1ccc(C2OOC(c3ccc(C(=O)NCCCCCCCN)cc3)OO2)cc1 (configuration not stated) | >2.2 | 5.29 | 5.33 | >2.4 | Non-toxic | – | – | – | – | – | –
C[C@@H]1CC[C@H]2[C@@H](C)C(=O)O[C@@H]3O[C@@]4(C)CC[C@@H]1[C@]32OO4 [ARTEMISININ] | >500 | 7.52 | 7.60 | >670 | Non-toxic | – | – | – | – | – | –
